IMP-1 inh-1: blocks Pseudomonas aeruginosa IMP-1 metallo-beta-lactamase; purified IMP-1, nitrocefin hydrolysis, epi-absorbance fluorescence; inhibition, % at 5.6 µM; 290,000 tested, 0.45% active; AID 1556;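 active = inhibition above the mean plus 3 SD of all compounds in the same screening run, cut at about 4.5% in these data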;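 note: 0% = IMP-1 with DMSO and 100% = DMSO wells lacking enzyme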
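Material – recombinant IMP-1 enzyme, purified · Amount – IMP-1 0.2 nM before substrate addition · Medium – HEPES buffer pH 7.1 with ZnSO4 and Brij 35 · Timing – 25 °C, 15 min preincubation, 25 min reaction · Measured by – plate fluorescence quenching by hydrolysis product, ex 480/em 530 nm · Read-out – percent enzyme inhibition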
ARFGAP1 inh: inhibits rat ARF GTPase activating protein 1. Arfgap1-stimulated ARF1 GTP hydrolysis, GDP FP detection. inhibition, % at 16.5 µM. 360,000 tested, 0.26% active;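 active = inhibition above a per-plate limit, mean inhibition of low control wells plus 3 SD, cut at about 25% in these data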;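 note: 0% = DMSO wells with enzyme and 100% = wells lacking Arfgap1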
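Repeats: one replicate per compound; assay system: rat Arfgap1 catalytic domain, aa 1-136; times: enzyme reaction 120 min at 25 °C after 20 min preincubation; detection: FP of antibody-bound GDP Alexa 633 tracer, ex 620/em 688 nm; benchmarks: high control wells lacking Arfgap1, low control full reaction with DMSO; reagent: human ARF1(Δ1-17)-GTP substrate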
ASAP1 inh: ASAP1 ArfGAP inhibition; 360,000 tested, 0.19% active; Q9ULH1; inhibition, % at 16.5 µM; ASAP1-stimulated ARF1 GTP hydrolysis, GDP FP detection; in the data active = inhibition above about 25%;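 note: 0% = vehicle with enzyme and substrate and 100% = no enzyme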
Calb FLC: C. albicans growth modulation with fluconazole; C. albicans CaCi-2 + fluconazole, Alamar Blue growth, 48 h; growth inhibition, % (concentration not given with the values); 300,000 tested, 0.57% active;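 active = growth inhibition above about 58% in most replicates, limit read from the data, passing the limit was not always enough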;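 note: all wells also contain fluconazole at 8 µg/ml as a sub-toxic cotreatment; 0% = median of DMSO wells and 100% = median of geldanamycin control wells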
VIM-2 inh: blocks Pseudomonas aeruginosa VIM-2 metallo-beta-lactamase. purified VIM-2, nitrocefin hydrolysis, epi-absorbance fluorescence. inhibition, % at 5.6 µM. 290,000 tested, 0.89% active. AID 1527;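 active = inhibition above the mean of all tested compounds plus 3 SD, cutoff set per screening run, cut at about 7.5% in these data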;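 note: red hydrolysis product quenches plate fluorescence so inhibitors raise well fluorescence; 0% = enzyme with DMSO and 100% = DMSO without enzyme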
PHOSPHO1 block: PHOSPHO1 (human) inhibition. 290,000 tested, 1.1% active. inhibition, % at 13.3 µM. Q8TCT1. recombinant PHOSPHO1, absorbance phosphatase assay; in the data active = inhibition above about 60%
Target sequence (Q8TCT1 whole entry, looked up): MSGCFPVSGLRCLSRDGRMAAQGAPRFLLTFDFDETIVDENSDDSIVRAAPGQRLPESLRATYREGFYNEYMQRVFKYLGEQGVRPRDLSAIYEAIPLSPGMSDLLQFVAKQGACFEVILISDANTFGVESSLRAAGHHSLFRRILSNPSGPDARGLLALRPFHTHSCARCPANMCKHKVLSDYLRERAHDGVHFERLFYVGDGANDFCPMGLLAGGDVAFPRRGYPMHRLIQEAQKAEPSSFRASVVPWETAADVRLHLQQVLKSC
IMP-1 inh-2: selectivity counter-screen for VIM-2 inhibitors: IMP-1 metallo-beta-lactamase inhibitors. shares compounds with VIM-2 inh. purified IMP-1, nitrocefin hydrolysis, epi-absorbance fluorescence. inhibition, % at 5.6 µM. 1,300 tested, under 10 active; call rule not given here;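 note: 0% = enzyme with vehicle and 100% = vehicle without enzyme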
VIM-2 FRET inh: inhibits VIM-2 in FRET assay to exclude epi-absorbance artifacts. purified VIM-2, CCF2 FRET substrate hydrolysis. 1,300 tested, 23% active. inhibition, % at 5.6 µM. shares compounds with VIM-2 inh. AID 1857;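 active = inhibition above the mean of all tested compounds plus 3 SD, cut at about 19% in these data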;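 note: 0% = VIM-2 plus DMSO and 100% = no enzyme wells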
TEM-1 counter-1: selectivity counter-screen for VIM-2 inhibitors: E. coli TEM-1 inhibitors; Purified TEM-1, nitrocefin hydrolysis, epi-absorbance fluorescence; inhibition, % at 5.6 µM; 1,300 tested, 3% active; AID 1866; shares compounds with VIM-2 inh;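 active = inhibition above that campaign's mean inhibition plus 3 SD, cut at about 0.46% in these data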;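 note: 0% = TEM-1 with DMSO and 100% = TEM-1 with 100 µM potassium clavulanate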
Target sequence (P62593 whole entry, looked up): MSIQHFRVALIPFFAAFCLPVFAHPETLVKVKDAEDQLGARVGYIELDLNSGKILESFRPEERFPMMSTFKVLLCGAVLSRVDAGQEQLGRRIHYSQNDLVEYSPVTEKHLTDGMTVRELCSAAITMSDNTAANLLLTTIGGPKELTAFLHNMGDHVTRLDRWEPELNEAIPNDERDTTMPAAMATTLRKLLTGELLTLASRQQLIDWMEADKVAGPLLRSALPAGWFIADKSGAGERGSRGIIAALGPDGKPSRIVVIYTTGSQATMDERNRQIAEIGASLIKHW
VIM-2 confirm 2: confirmation of P. aeruginosa VIM-2 metallo-beta-lactamase inhibitors. shares compounds with VIM-2 inh. purified VIM-2, nitrocefin hydrolysis, epi-absorbance. inhibition, % at 5.6 µM. 1,300 tested, 96% active. AID 2187;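 active = inhibition of the VIM-2 beta-lactamase enzyme above about 11% from the earlier first-round screen, limit read from the data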;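 note: 0% = VIM-2 with DMSO and 100% = buffer wells without enzyme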
VIM-2 inh confirm: VIM-2 inhibition, confirmation assay | shares compounds with IMP-1 inh-1 | purified VIM-2 enzyme, nitrocefin absorbance | inhibition, % at 5.6 µM | 200 tested, 73% active; in the data active = inhibition above about 8%;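 note: 0% = enzyme with vehicle and 100% = no enzyme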
TEM-1 counter-2: blocks E. coli TEM-1 beta-lactamase, VIM-2 IMP-1 counter-screen; inhibition, % at 5.6 µM; shares compounds with IMP-1 inh-1; 200 tested, 50% active; nitrocefin absorbance inhibition; AID 2184; in the data active = inhibition above about 0.66%
IMP-1 confirm: confirmation of P. aeruginosa IMP-1 metallo-beta-lactamase inhibitors; 200 tested, 60% active; inhibition, % at 5.6 µM; purified IMP-1 enzyme, absorbance substrate hydrolysis; shares compounds with IMP-1 inh-1; in the data active = inhibition above about 4.9%;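 note: 0% = enzyme with vehicle and 100% = vehicle without enzyme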
Starred values were filed as active, the others as inactive; · = not tested or not shown. An excerpt weighted towards active compounds, which were near 2.6% of everything screened.

SMILES	IMP-1 inh-1	ARFGAP1 inh	ASAP1 inh	Calb FLC	VIM-2 inh	PHOSPHO1 block	others
O=C(c1cc2c(s1)CCCC2)N1CCC2(CC1)OCCO2	-2.4	-4.9	-15.4	-0.8	0.6	10.5
CN1CCC(N(C)c2nc(-c3ccccc3)nc3ccccc23)CC1	-5.8	-0.3	3.3	-1.3	21.4*	5.0	IMP-1 inh-2=-1.4;VIM-2 FRET inh=-2.6;TEM-1 counter-1=-3.9;VIM-2 confirm 2=32.9*
Cc1cc(OCC(=O)NCc2cccnc2)c2c3c(c(=O)oc2c1)CCCC3	-2.6	3.3	8.4	-3.9	32.6*	26.5	IMP-1 inh-2=-3.4;VIM-2 FRET inh=-1.6;TEM-1 counter-1=-9.2;VIM-2 confirm 2=39.7*
O=P(O)(O)Oc1ccccc1P(=O)(c1ccccc1)c1ccccc1	-2.9	3.2	0.1	0.3	16.8*	·	IMP-1 inh-2=-2.6;VIM-2 FRET inh=23.1*;TEM-1 counter-1=-3.8;VIM-2 confirm 2=20.6*
Cc1cc(OCC(=O)NCC(O)c2ccccc2)c2c3c(c(=O)oc2c1)CCCC3 (centres undefined)	-3.9	-0.3	3.5	-4.0	2.4	14.6
C[C@H](Cc1ccc(OCC(=O)O)cc1)NC[C@H](O)c1cccc(Cl)c1	·	5.5	3.2	·	·	·
O=C(c1cc2c(s1)-c1ccccc1OC2)N1CCC2(CC1)OCCO2	-3.6	1.0	7.0	100.2*	-2.7	14.3
Cc1cc(=O)oc2c(C)c(OCC(=O)N3CCN(Cc4ccccc4)CC3)ccc12	-3.9	1.1	1.5	-2.8	44.7*	21.8	IMP-1 inh-2=-2.8;VIM-2 FRET inh=-1.0;TEM-1 counter-1=-8.3;VIM-2 confirm 2=60.3*
Cc1c(C)c2ccc(OCC(=O)N3CCN(Cc4ccccc4)CC3)cc2oc1=O	·	-8.7	22.1	·	·	·
Cc1ccc(C(=O)NCCN2CCC3(CC2)C(=O)NCN3c2ccccc2)cc1	·	1.9	8.1	·	·	·
O=C(NC1CCCCC1)N1Cc2ccc(Br)cc2-n2nncc2C1	·	-0.2	-12.3	·	·	·
CS(=O)(=O)N1Cc2cc(Br)ccc2-n2nncc2C1	·	0.5	3.9	·	·	·
Cc1cccc2nc(-c3ccccc3)c(-c3ccc(CN4CCC(n5c(=O)[nH]c6cc(Cl)ccc65)CC4)cc3)nc12	·	-2.1	4.4	·	·	·
COC(=O)C(C)Oc1cc(C)cc2oc(=O)c3c(c12)CCC3 (centres undefined)	-4.5	-11.8	-7.5	-5.0	11.4*	0.6
CN(C)CCN(C(=O)COc1ccc(Cl)cc1)c1nc2cc3c(cc2s1)OCO3	-0.3	1.2	6.0	-4.9	-0.9	62.9*
CCOC(=O)C1CCCN(c2ccc([N+](=O)[O-])c3nonc23)C1 (centres undefined)	26.8*	-1.4	-19.9	-10.6	25.7*	44.5	VIM-2 inh confirm=28.2*;TEM-1 counter-2=34.0*;IMP-1 confirm=22.7*
Cc1cc(OCc2nn[nH]n2)c2c3c(c(=O)oc2c1)CCC3	-0.9	13.0	1.0	27.2	11.8*	-33.3
O=C(NCCN1CCC2(CC1)C(=O)NCN2c1ccccc1)c1ccc(OC(F)(F)F)cc1	·	-3.2	10.3	·	·	·
Cc1cc(C=C2C(=O)N(C)C(=S)N(C)C2=O)c(C)n1-c1ccncc1	17.9*	1.2	4.3	-4.5	-2.9	43.0
C[N+]12CCC(CC1)C(C#N)(N1CCOCC1)C2 (centres undefined)	-2.6	8.2	-7.0	-0.9	-2.1	100.9*

Source: PubChem (several laboratories)
